# According to ChEMBL document CHEMBL4130411, “Arylthiazole antibiotics targeting intracellular methicillin-resistant Staphylococcus aureus (MRSA) that interfere with bacterial cell wall synthesis” (Eur J Med Chem, 2017):
# Activity calls are given as the source filed them. The calls are words filed in the database; no cut-off is given here.
# Key:
# Staphylococcus aureus [1] = assay: Antibacterial activity against methicillin-resistant Staphylococcus aureus USA300 NRS384 after 20 hrs by broth microdilution assay; format: functional; settings: USA300 NRS384, 20 h
# Staphylococcus aureus [2] = assay: Antibacterial activity against vancomycin-resistant Staphylococcus aureus isolate 4 after 20 hrs by broth microdilution assay; format: functional; settings: isolate 4, 20 h
# Staphylococcus aureus [3] = assay: Antibacterial activity against vancomycin-resistant Staphylococcus aureus isolate 10 after 20 hrs by broth microdilution assay; format: functional; settings: isolate 10, 20 h
# Staphylococcus aureus [4] = assay: Bactericidal activity against Staphylococcus aureus RN4220 NRS107 incubated for 20 hrs followed by replating on tryptic soy agar plates and further incubated for 18 hrs by broth microdilution assay; format: functional
# Staphylococcus aureus [5] = assay: Bactericidal activity against methicillin-resistant Staphylococcus aureus NRS123 (USA400) incubated for 20 hrs followed by replating on tryptic soy agar plates and further incubated for 18 hrs by broth microdilution assay; format: functional
# Staphylococcus aureus [6] = assay: Bactericidal activity against methicillin-resistant Staphylococcus aureus USA100 NRS382 incubated for 20 hrs followed by replating on tryptic soy agar plates and further incubated for 18 hrs by broth microdilution assay; format: functional
# Staphylococcus aureus [7] = assay: Bactericidal activity against methicillin-resistant Staphylococcus aureus USA200 NRS383 incubated for 20 hrs followed by replating on tryptic soy agar plates and further incubated for 18 hrs by broth microdilution assay; format: functional
# Staphylococcus aureus [8] = assay: Bactericidal activity against methicillin-resistant Staphylococcus aureus USA300 NRS384 incubated for 20 hrs followed by replating on tryptic soy agar plates and further incubated for 18 hrs by broth microdilution assay; format: functional
# Staphylococcus aureus [9] = assay: Bactericidal activity against vancomycin-resistant Staphylococcus aureus isolate 4 incubated for 20 hrs followed by replating on tryptic soy agar plates and further incubated for 18 hrs by broth microdilution assay; format: functional
# Staphylococcus aureus [10] = assay: Bactericidal activity against vancomycin-resistant Staphylococcus aureus isolate 10 incubated for 20 hrs followed by replating on tryptic soy agar plates and further incubated for 18 hrs by broth microdilution assay; format: functional
# Summary of the method: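 From MIC wells without visible growth, an aliquot was spotted onto Tryptic soy agar and incubated at 37 °C for at least 18 h; MBC = lowest concentration inhibiting 99.9% of bacterial growth.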
# Staphylococcus aureus [11] = assay: Bactericidal activity against methicillin-resistant Staphylococcus aureus NRS123 (USA400) assessed as time required for complete bacterial elimination by time-kill assay; format: functional
# HaCaT = assay: Cytotoxicity against human HaCaT cells assessed as reduction in cell viability up to 32 ug/ml after 2 hrs by MTS assay; format: cell-based
# Summary of the method: (§1)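 Cells were HaCaT keratinocytes or J774 murine macrophages, grown in DMEM with 10% FBS at 37 °C, 5% CO2. They were exposed in triplicate to 8, 16, 32 and 64 µg/mL for 2 h, with DMSO-matched controls. MTS was then added for 4 h and absorbance read at 490 nm. Viability is expressed as % of DMSO-treated cells, mean ± SD.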
# J774 = assay: Cytotoxicity against mouse J774 cells assessed as reduction in cell viability up to 16 ug/ml after 2 hrs by MTS assay; format: cell-based; settings: j774, 2 h; summary of the method: as §1
# Staphylococcus aureus [12] = assay: Antibacterial activity against methicillin-resistant Staphylococcus aureus NRS123 (USA400) infected in mouse J774 cells assessed as reduction in bacterial colony forming units at 16 ug/ml after 4 hrs; format: functional, organism-based
# Summary of the method: (§2)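 J774 macrophages in DMEM + 10% FBS, 37 °C, 5% CO2, infected with USA400 at MOI ~100:1; after 1 h, gentamicin (50 µg/mL) wash; agent at 16 µg/mL in triplicate; at time point, gentamicin wash, lysis in 0.1% Triton X-100, serial dilution, TSA plating 18-22 h at 37 °C; % CFU/mL reduction versus untreated; t-test.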
# Staphylococcus aureus [13] = assay: Antibacterial activity against methicillin-resistant Staphylococcus aureus NRS123 (USA400) infected in mouse J774 cells assessed as reduction in bacterial colony forming units at 16 ug/ml after 24 hrs relative to control; format: functional; design: scale not given: the % may be the effect or the level left; summary of the method: as §2
# Staphylococcus aureus [14] = assay: Antibacterial activity against methicillin-resistant Staphylococcus aureus USA300 NRS384 infected in Caenorhabditis elegans AU37 assessed as reduction in bacterial burden at 20 ug/ml after 18 hrs by microscopic analysis; format: functional; design: scale not given: the % may be the effect or the level left
# Staphylococcus aureus [15] = assay: Inhibition of cell wall synthesis in Staphylococcus aureus RN4220 NRS107 assessed as UDP-N-acetylmuramyl pentapeptide formation at 10 times MIC incubated for 30 mins by HPLC-MS analysis; format: functional, organism-based
# Bacillus subtilis [16] = assay: Inhibition of cell wall biosynthesis in Bacillus subtilis assessed as induction of small bulges formation at 3.5 ug/ml incubated for 2 hrs in presence of osmotic stabilising agent MSM by FM-4-64 staining based assay; format: functional, organism-based
# Summary of the method: (§3)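 B. subtilis grown in LB at 37 °C to OD600 ~0.2, then treated with or without the osmotic stabiliser MSM for 2 h; stained with FM 4-64 (1 µg/mL, membranes), DAPI (1 µg/mL, DNA) and SYTOX Green (1 µg/mL, lysis); imaged by deconvolution fluorescence microscopy.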
# Bacillus subtilis [17] = assay: Inhibition of cell wall biosynthesis in Bacillus subtilis assessed as induction of formation of misshapen cells at 3.5 ug/ml incubated for 2 hrs in presence of osmotic stabilising agent MSM by FM-4-64 staining based assay; format: functional, organism-based; summary of the method: as §3
# Staphylococcus aureus [18] = assay: Selectivity ratio of MBC99.9 for Staphylococcus aureus RN4220 NRS107 to MIC for Staphylococcus aureus RN4220 NRS107; format: functional
# Staphylococcus aureus [19] = assay: Selectivity ratio of MBC99.9 for methicillin-resistant Staphylococcus aureus NRS123 (USA400) to MIC for methicillin-resistant Staphylococcus aureus NRS123 (USA400); format: functional
# Staphylococcus aureus [20] = assay: Selectivity ratio of MBC99.9 for methicillin-resistant Staphylococcus aureus USA100 NRS382 to MIC for methicillin-resistant Staphylococcus aureus USA100 NRS382; format: functional
# Staphylococcus aureus [21] = assay: Selectivity ratio of MBC99.9 for methicillin-resistant Staphylococcus aureus USA200 NRS383 to MIC for methicillin-resistant Staphylococcus aureus USA200 NRS383; format: functional
# Staphylococcus aureus [22] = assay: Selectivity ratio of MBC99.9 for methicillin-resistant Staphylococcus aureus USA300 NRS384 to MIC for methicillin-resistant Staphylococcus aureus USA300 NRS384; format: functional
# [23] = Half life in human liver microsomes in presence of NADPH by LC-MS/MS analysis; format: ADME, microsome; settings: microsomes
# Summary of the method: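 Human liver microsomal protein was incubated in duplicate at 37 °C in 100 mM potassium phosphate, 2 mM NADPH, 3 mM MgCl2, pH 7.4. Samples were taken at 0, 10, 20, 40 and 60 min and stopped with ice-cold methanol containing an internal standard. Half-life was derived from depletion. CLint = ln(2)/(T1/2 × microsomal protein concentration).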
# [24] = Half life in human liver microsomes in absence of NADPH by LC-MS/MS analysis; format: ADME, microsome
# Summary of the method: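 Human liver microsomes were incubated in duplicate at 37 °C in 100 mM potassium phosphate with 3 mM MgCl2, pH 7.4, without NADPH to detect NADPH-free degradation. Aliquots were taken at 0, 10, 20, 40 and 60 min and quenched in ice-cold methanol containing an internal standard, then held at least 10 min at -20 °C before water was added. Half-life was taken from compound depletion.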
# [25] = Selectivity ratio of cytotoxicity against human HaCaT cells to MIC for Staphylococcus aureus RN4220 NRS107; format: toxicity, cell-based
# [26] = Selectivity ratio of cytotoxicity against human HaCaT cells to MIC for methicillin-resistant Staphylococcus aureus NRS123 (USA400); format: toxicity, cell-based
# [27] = Selectivity ratio of cytotoxicity against human HaCaT cells to MIC for methicillin-resistant Staphylococcus aureus USA100 NRS382; format: toxicity, cell-based
# [28] = Selectivity ratio of cytotoxicity against human HaCaT cells to MIC for methicillin-resistant Staphylococcus aureus USA200 NRS383; format: toxicity, cell-based
# [29] = Selectivity ratio of cytotoxicity against human HaCaT cells to MIC for methicillin-resistant Staphylococcus aureus USA300 NRS384; format: toxicity, cell-based
# Staphylococcus aureus [30] = assay: Antibacterial activity against methicillin-resistant Staphylococcus aureus USA300 NRS384 infected in Caenorhabditis elegans AU37 assessed as reduction in bacterial burden at 20 ug/ml after 18 hrs by microscopic analysis relative to vancomycin; format: functional
# Staphylococcus aureus [31] = assay: Potentiation of vancomycin-induced antibacterial activity against vancomycin-resistant Staphylococcus aureus isolate 10 assessed as vancomycin MIC after 20 to 22 hrs by broth microdilution assay (reference value: […]); format: functional
# Staphylococcus aureus [32] = assay: Potentiation of vancomycin-induced antibacterial activity against vancomycin-resistant Staphylococcus aureus isolate 10 assessed as reduction in vancomycin MIC after 20 to 22 hrs by broth microdilution assay relative to vancomycin alone; format: functional
# Bacillus subtilis [33] = assay: Inhibition of cell wall biosynthesis in Bacillus subtilis at 4 times MIC incubated for 2 hrs by SYTOX Green staining-based assay
smiles,measurement,setting,value
Cc1nc(-c2ccc3ccccc3c2)sc1-c1cnc(NC(=N)N)s1,MIC,Staphylococcus aureus [1],4 µg/mL
same,MIC,Staphylococcus aureus [2],4 µg/mL
same,MIC,Staphylococcus aureus [3],4 µg/mL
same,MBC,Staphylococcus aureus [4],4 µg/mL
same,MBC,Staphylococcus aureus [5],4 µg/mL
same,MBC,Staphylococcus aureus [6],2 µg/mL
same,MBC,Staphylococcus aureus [7],2 µg/mL
same,MBC,Staphylococcus aureus [8],4 µg/mL
same,MBC,Staphylococcus aureus [9],4 µg/mL
same,MBC,Staphylococcus aureus [10],4 µg/mL
same,Time,Staphylococcus aureus [11],<=4 hr
same,Activity,HaCaT,Non-Toxic
same,Activity,J774,Non-Toxic
same,Activity,Staphylococcus aureus [12],inactive
same,Activity,Staphylococcus aureus [13],81%
same,Activity,Staphylococcus aureus [14],30%
same,inhibition,Staphylococcus aureus [15],Active
same,inhibition,Bacillus subtilis [16],Active
same,inhibition,Bacillus subtilis [17],Active
same,selectivity ratio,Staphylococcus aureus [18],2
same,selectivity ratio,Staphylococcus aureus [19],2
same,selectivity ratio,Staphylococcus aureus [20],2
same,selectivity ratio,Staphylococcus aureus [21],1
same,selectivity ratio,Staphylococcus aureus [22],1
same,t1/2,[23],2.23 h
same,t1/2,[24],> 4 h
same,selectivity ratio,[25],4 to 16
same,selectivity ratio,[26],4 to 16
same,selectivity ratio,[27],4 to 16
same,selectivity ratio,[28],4 to 16
same,selectivity ratio,[29],4 to 16
same,fold change (FC),Staphylococcus aureus [30],3
same,MIC,Staphylococcus aureus [31],1 µg/mL
same,fold change (FC),Staphylococcus aureus [32],512
same,inhibition,Bacillus subtilis [33],Active
